ChEMBL document CHEMBL1143636, “A series of bisaryl imidazolidin-2-ones has shown to be selective and orally active 5-HT2C receptor antagonists” (Bioorg Med Chem Lett, 2005)
The source made the active and inactive calls. No cut-off for these calls is given here.

How the values were obtained:
[1] = molecular target: 5-hydroxytryptamine receptor 2B (Homo sapiens, UniProt P41595); experiment: Binding affinity for human 5-hydroxytryptamine 2B receptor expressed in HEK 293 cells using [3H]5-HT; format: cell-based, HEK293
Sequence of 5-hydroxytryptamine receptor 2B (P41595 whole entry): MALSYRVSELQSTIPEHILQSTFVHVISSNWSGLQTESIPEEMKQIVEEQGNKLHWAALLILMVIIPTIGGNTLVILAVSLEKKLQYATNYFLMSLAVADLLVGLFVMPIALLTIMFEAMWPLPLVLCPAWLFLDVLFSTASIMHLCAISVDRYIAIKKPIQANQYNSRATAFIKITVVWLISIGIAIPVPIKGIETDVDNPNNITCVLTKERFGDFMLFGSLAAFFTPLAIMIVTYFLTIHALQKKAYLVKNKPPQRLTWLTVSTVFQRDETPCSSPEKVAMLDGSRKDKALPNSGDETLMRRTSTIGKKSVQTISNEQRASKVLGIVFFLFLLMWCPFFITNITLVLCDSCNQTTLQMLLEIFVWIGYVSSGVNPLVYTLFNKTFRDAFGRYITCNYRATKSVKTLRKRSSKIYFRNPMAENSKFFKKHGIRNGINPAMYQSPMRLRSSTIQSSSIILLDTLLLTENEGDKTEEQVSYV

[2] = molecular target: 5-hydroxytryptamine receptor 2A (Homo sapiens, UniProt P28223); experiment: Binding affinity for human 5-hydroxytryptamine 2A receptor expressed in HEK 293 cells using [3H]ketanserin; format: cell-based, HEK293
Sequence of 5-hydroxytryptamine receptor 2A (P28223 whole entry): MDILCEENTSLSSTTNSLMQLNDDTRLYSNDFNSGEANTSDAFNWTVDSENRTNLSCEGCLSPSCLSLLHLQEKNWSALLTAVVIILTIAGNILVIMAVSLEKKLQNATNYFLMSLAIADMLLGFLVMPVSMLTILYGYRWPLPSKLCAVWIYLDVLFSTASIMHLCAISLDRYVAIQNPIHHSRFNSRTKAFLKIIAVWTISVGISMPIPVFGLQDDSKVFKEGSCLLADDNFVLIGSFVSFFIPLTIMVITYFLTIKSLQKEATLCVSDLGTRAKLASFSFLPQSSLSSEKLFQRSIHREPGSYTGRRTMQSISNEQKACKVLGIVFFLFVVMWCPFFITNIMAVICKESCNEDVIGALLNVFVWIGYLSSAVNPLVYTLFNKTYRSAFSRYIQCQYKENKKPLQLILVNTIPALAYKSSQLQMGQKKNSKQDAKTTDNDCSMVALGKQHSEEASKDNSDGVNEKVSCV

[3] = molecular target: T1, 5-hydroxytryptamine receptor 2C (Homo sapiens, UniProt P28335); experiment: Binding affinity for human 5-hydroxytryptamine 2C receptor expressed in HEK 293 cells using [3H]mesulergine; format: cell-based, HEK293
T1 sequence (P28335 whole entry): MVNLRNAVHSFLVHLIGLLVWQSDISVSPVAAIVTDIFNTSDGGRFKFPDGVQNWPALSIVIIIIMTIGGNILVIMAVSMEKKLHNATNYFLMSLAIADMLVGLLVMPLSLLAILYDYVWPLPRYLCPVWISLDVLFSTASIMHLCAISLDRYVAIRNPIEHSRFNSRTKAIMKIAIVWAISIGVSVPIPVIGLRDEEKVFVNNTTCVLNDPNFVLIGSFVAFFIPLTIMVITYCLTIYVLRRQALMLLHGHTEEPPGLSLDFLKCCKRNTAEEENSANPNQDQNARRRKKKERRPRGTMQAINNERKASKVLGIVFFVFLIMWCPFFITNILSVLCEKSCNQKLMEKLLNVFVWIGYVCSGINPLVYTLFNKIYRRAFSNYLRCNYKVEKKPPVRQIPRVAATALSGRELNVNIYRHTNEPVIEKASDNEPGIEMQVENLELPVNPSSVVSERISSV

Rattus norvegicus [4] = experiment: Percentage reversal at 10 mg/kg po of mCPP (7 mg/kg i.p.) induced hypolocomotion; in active; format: functional, organism-based; parameters: dose 10 mg/kg
Procedure, shortened: (§1)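 Rats were given the test compound orally at 10 mg/kg. mCPP, a 5-HT2C agonist, was given at 7 mg/kg ip 20 min before testing to induce hypolocomotion. The read-out was the percentage reversal of mCPP-induced hypolocomotion.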

Rattus norvegicus [5] = experiment: Percentage reversal at 10 mg/kg po of mCPP (7 mg/kg i.p.) induced hypolocomotion; format: functional; procedure, shortened: as §1
Rattus norvegicus [6] = experiment: Percentage reversal at 10 mg/kg po of mCPP (7 mg/kg i.p.) induced hypolocomotion; IA = in active; format: functional, organism-based; parameters: dose 10 mg/kg; procedure, shortened: as §1
Rattus norvegicus [7] = experiment: Dose of compound required to reverse mCPP (7 mg/kg i.p.) induced hypolocomotion by 50%; format: functional
Procedure, shortened: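 In rats, hypolocomotion was induced with the 5-HT2C agonist mCPP at 7 mg/kg ip, given 30 min pretest. The value is the compound dose that reversed the mCPP-induced hypolocomotion by 50%.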

[8] = In vivo clearance in rat was determined; format: ADME, organism-based

SMILES | Ki [1] | Ki [2] | Ki [3] | Reversal (Rattus norvegicus [4]) | Reversal (Rattus norvegicus [5]) | Reversal (Rattus norvegicus [6]) | ID50 (Rattus norvegicus [7]) | clearance [8]
COc1ccc(N2CCN(c3ccc(C)c(C(F)(F)F)c3)C2=O)cc1OCCN1CCOCC1 | 126 nM | 3160 nM | 7.94 nM | inactive |  |  |  | 
COc1cc2c(cc1OCCN1CCCCC1)N(C(=O)/C=C/c1ccccc1Cl)CC2 | 126 nM | 398 nM | 0.631 nM |  | 71% |  |  | 
O=C1N(c2ccc(OCCN3CCCCC3)nc2)CCN1c1ccc(Cl)c(Cl)c1 | 158 nM | 1000 nM | 25.1 nM |  |  |  |  | 
COc1ccc(N2CCN(c3ccc(C)c(C(F)(F)F)c3)C2=O)cc1OCCN1CCCCC1 | 79.4 nM | 398 nM | 2 nM | inactive |  |  |  | 
COc1ccc(N2CCN(c3cccc(F)c3)C2=O)cc1OCCO | 1260 nM | > 10000 nM | 1260 nM |  |  |  |  | 
COc1ccc(N2CCN(c3cccc(Cl)c3Cl)C2=O)cc1OCCN1CCCCC1 | 1260 nM | 1580 nM | 10 nM |  |  | inactive |  | 
COc1ccc(-n2ccn(-c3cc(F)cc(F)c3)c2=O)cc1OCCN1CCCCC1 | > 7940 nM | > 10000 nM | 7.94 nM |  |  |  |  | 
COc1ccc(N2CCN(c3ccccc3)C2=O)cc1OCCN1CCCCC1 | 1260 nM | 2510 nM | 1.26 nM | inactive |  |  |  | 
Cc1cc2c(cc1C(F)(F)F)N(C(=O)Nc1ccc(OCc3ccccn3)nc1)CC2 |  |  |  |  |  |  | 1 mg/kg | 
COc1ccc(N2CCN(c3cccc(F)c3)C2=O)cc1OCCN1CCCCC1 | 501 nM | 2000 nM | 1.58 nM |  | 7% |  |  | > 120 mL/min/kg
COc1ccc(N2CCN(c3ccc(Cl)c(Cl)c3)C2=O)cc1OCCN1CCOCC1 | 316 nM | > 5010 nM | 3.16 nM |  | 7% |  |  | 
COc1ccc(N2CCN(c3cccc(F)c3)C2=O)cc1OCCN(C)C | 1580 nM | 2510 nM | 3.98 nM |  | 40% |  |  | 
COc1ccc(N2CCN(c3ccccc3Cl)C2=O)cc1OCCN1CCCCC1 | > 7940 nM | 3980 nM | 31.6 nM |  |  |  |  | 
Cc1cc2c(cc1C(F)(F)F)N(C(=O)Nc1ccc(Oc3cccnc3C)nc1)CC2 [SB-243213] |  |  |  |  |  |  | 0.7 mg/kg | 
COc1ccc(N2CCN(c3ccc(Cl)c(Cl)c3)C2=O)cc1OCCN(C)C |  | 501 nM | 1.26 nM | inactive |  |  |  | 
O=C1N(c2ccc(OCc3ccccn3)nc2)CCN1c1ccc(Cl)c(Cl)c1 | > 6310 nM | > 10000 nM | 398 nM |  |  |  |  | 
COc1ccc(N2CCN(c3ccc(Cl)c(Cl)c3)C2=O)cc1OCCN1CCCCC1 | 316 nM | 631 nM | 0.794 nM |  | 75% |  |  | 45 mL/min/kg
COc1ccc(N2CC(=O)N(c3cccc(F)c3)C2=O)cc1OCCN1CCCCC1 | > 6310 nM | > 10000 nM | 50.1 nM |  |  |  |  | 
COc1ccc(-n2ccn(-c3cccc(F)c3)c2=O)cc1OCCN1CCCCC1 | 2000 nM | > 1000 nM | 6.31 nM | inactive |  |  |  | 
COc1ccc(N2CCN(c3cccc(F)c3)C2=O)cc1OCCN1CCOCC1 | 794 nM | > 6310 nM | 12.6 nM |  | 10% |  |  | > 120 mL/min/kg
Cc1cc2c(cc1Cl)N(C(=O)Nc1ccc(Oc3cccnc3C)nc1)CC2 [SB-242084] |  |  |  |  |  |  | 2 mg/kg | 
COc1ccc(N2CCN(c3cc(F)cc(F)c3)C2=O)cc1OCCN1CCCCC1 | > 5010 nM | > 10000 nM | 1 nM |  | 40% |  |  | 
